Results gathered from unrelated publications.
BTK: Tyrosine-protein kinase BTK (BTK, Homo sapiens, UniProt Q06187)
COQ8A: Atypical kinase COQ8A, mitochondrial (COQ8A, Homo sapiens, UniProt Q8NI60)

| SMILES | target | assay | setting | endpoint | value |
| --- | --- | --- | --- | --- | --- |
| CCCCC(=O)Nc1ccc(-c2ccc3ncn(CCC)c(=O)c3c2)cn1 | Mast/stem cell growth factor receptor Kit (KIT, Homo sapiens, UniProt P10721, T670I/V559D) | binding, competition with immobilised ligand | 0.5 µM | remaining binding | 79% |
| COc1ccc2oc(-c3ccc4nc(N)oc4c3)c/c(=N\c3ccccc3NC(=O)CCN)c2c1 | BTK | binding | 1 µM | remaining binding | 96% |
| Cc1nc(Nc2ncc(C(=O)Nc3c(C)cccc3Cl)s2)cc(N2CC[C@@H](N)C2)n1 | BTK | enzyme activity, inhibitor, mobility shift | 1 nM | inhibition | 71% |
| C[C@H](NC(=O)C(=O)Nc1ccccc1C(C)(C)C)C(=O)N[C@@H](CC(=O)O)C(=O)COc1c(F)c(F)cc(F)c1F | Caspase-8 (CASP8, Homo sapiens, UniProt Q14790) | enzyme activity, inhibitor |  | kinact/KI | 2.74e+06 M⁻¹ s⁻¹ |
| CN(C)CCOC(=O)COc1ccc(Cl)cc1 | D(4) dopamine receptor (DRD4, Homo sapiens, UniProt P21917) | ligand displacement, radioligand | 1 µM, cell membranes | inhibition | -12.4% |
| [2H]c1cc(C)c(NC(=O)c2cnc(Nc3cc(N4CCCCC4)nc(C)n3)s2)c(Cl)c1 | BTK | enzyme activity, inhibitor, mobility shift | 1 nM | inhibition | 90% |
| Cc1cc(-c2ccnc3[nH]cc(F)c23)cc(F)c1[C@@]1(O)[C@H](C)CN(C(=O)CN)C[C@@H]1C | RAC-beta serine/threonine-protein kinase (AKT2, Homo sapiens, UniProt P31751) | enzyme activity, inhibitor | 15 nM | remaining activity | 94.5% |
| Cc1nc(Nc2ncc(C(=O)Nc3c(C)cccc3Cl)s2)cc(N2CC[C@@H](O)C2)n1 | BTK | enzyme activity, inhibitor, mobility shift | 1 nM | inhibition | 74% |
| C1=C/COCc2cc(ccc2OCCN2CCCC2)Nc2nccc(n2)-c2cccc(c2)COC/1 | Myosin light chain kinase, smooth muscle (MYLK, Homo sapiens, UniProt Q15746) | binding | 0.1 µM | remaining binding | 83% |
| [2H]c1cc(C)c(NC(=O)c2cnc(Nc3cc(N4CC[C@@H](N)C4)nc(C)n3)s2)c(Cl)c1 | BTK | enzyme activity, inhibitor, mobility shift | 1 nM | inhibition | 52% |
| C#Cc1cc(-c2cc(Nc3nc(N[C@@H](C)c4ccc(F)cn4)ncc3Cl)n[nH]2)ccc1C=O | Mitogen-activated protein kinase 12 (MAPK12, Homo sapiens, UniProt P53778) | enzyme activity, inhibitor | 0.2 µM | inhibition | 1.88% |
| Cc1cc(O)c(-c2ccc([C@@H](C)CN(C)C)cc2)c2c1[nH]c(=O)c1sccc12 | [Pyruvate dehydrogenase (acetyl-transferring)] kinase isozyme 1, mitochondrial (PDK1, Homo sapiens, UniProt Q15118) | enzyme activity, inhibitor | 0.1 µM, lysate | inhibition | -15.2% |
| N#Cc1ccc(NC(=O)Nc2ccccc2)cc1 | COQ8A | cell-free assay, competition with immobilised ligand | 25 µM | remaining binding | 96% |
| C#Cc1cnc(Nc2ccnc(CO)c2)nc1Nc1ccccc1S(C)(=O)=NC#N (centres unmarked) | COQ8A | cell-free assay | 1 µM | remaining signal | 97% |
